From ChEMBL document CHEMBL1125448, “(Aminoalkoxy)chromones. Selective sigma receptor ligands” (J Med Chem, 1992)

Biological target: T1, D(2) dopamine receptor (Rattus norvegicus, UniProt P61169)
Assay: Affinity towards dopamine receptor D2 site was determined by competition studies using [3H]sulpiride in rat striatum.
Format: tissue-based
Summary of the method: (§1)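 Competition binding values reported as mean ± SEM of triplicate determinations, with some entries from N = 3, 4, 6 or 7 determinations.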

T1 sequence (P61169 whole entry): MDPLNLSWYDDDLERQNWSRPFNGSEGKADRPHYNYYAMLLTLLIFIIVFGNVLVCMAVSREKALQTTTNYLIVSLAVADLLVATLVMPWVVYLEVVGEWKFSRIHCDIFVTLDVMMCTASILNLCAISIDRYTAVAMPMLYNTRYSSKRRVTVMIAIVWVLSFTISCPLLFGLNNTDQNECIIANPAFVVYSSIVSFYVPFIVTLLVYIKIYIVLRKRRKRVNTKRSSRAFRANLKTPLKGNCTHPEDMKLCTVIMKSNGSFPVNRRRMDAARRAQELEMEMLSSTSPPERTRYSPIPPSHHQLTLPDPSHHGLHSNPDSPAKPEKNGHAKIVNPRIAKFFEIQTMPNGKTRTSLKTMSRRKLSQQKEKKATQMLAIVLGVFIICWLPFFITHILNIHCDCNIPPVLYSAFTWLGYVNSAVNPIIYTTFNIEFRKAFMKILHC

| Compound | Ki |
| --- | --- |
| NCCCCCCOc1ccc2oc(-c3ccccc3)cc(=O)c2c1 | 8.2 µM |
| O=c1cc(-c2ccccc2)oc2cccc(OCCCCCCN3CCC(O)CC3)c12 | 6.1 µM |
| O=c1cc(-c2ccccc2)oc2cccc(OCCCCCN3CCC(O)CC3)c12 | 5.1 µM |
| CCN(CC)CCCCCCOc1ccc2oc(-c3ccccc3)cc(=O)c2c1 | 3.6 µM |
| O=c1cc(-c2ccccc2)oc2cccc(OCCCN3CCC(O)CC3)c12 | 8.4 µM |
| CN(CCO)CCCCCCOc1ccc2oc(-c3ccccc3)cc(=O)c2c1 | 4.5 µM |
| Cc1c(-c2ccccc2)oc2ccc(OCCCCCCN3CCC(O)CC3)cc2c1=O | 2.7 µM |
| O=c1cc(-c2ccccc2)oc2cccc(OCCCCN3CCC(O)CC3)c12 | 9.5 µM |
| COc1cccc(-c2cc(=O)c3cc(OCCCCCN4CCC(O)CC4)ccc3o2)c1 | 6.2 µM |
| O=c1cc(C2CCC2)oc2ccc(OCCCCCCN3CCC(O)CC3)cc12 | 14 µM |
| O=c1cc(-c2ccncc2)oc2ccc(OCCCCCCN3CCC(O)CC3)cc12 | 6.9 µM |
| O=c1cc(C2CCCC2)oc2ccc(OCCCCCCN3CCC(O)CC3)cc12 | 21 µM |
| CN(C)CCCOc1ccc2oc(-c3ccccc3)cc(=O)c2c1 | 3.6 µM |
| CCOC(=O)C1CCCN(CCCCCCOc2ccc3oc(-c4ccccc4)cc(=O)c3c2)C1 (stereo not given) | 0.7 µM |
| COc1cccc(-c2cc(=O)c3cc(OCCCCCCN4CCC(O)CC4)ccc3o2)c1 | 9.5 µM |
| O=C1NCN(c2ccccc2)C12CCN(CCCCCCOc1ccc3oc(-c4ccccc4)cc(=O)c3c1)CC2 | 0.18 µM |
| COc1ccc(-c2cc(=O)c3cc(OCCCCCN4CCC(O)CC4)ccc3o2)cc1 | 4.2 µM |
| O=c1cc(C2CCCCC2)oc2ccc(OCCCCCN3CCC(O)CC3)cc12 | 12 µM |
| O=c1cc(-c2cccs2)oc2ccc(OCCCCCCN3CCC(O)CC3)cc12 | 4 µM |
| CN(CCCCCCOc1ccc2oc(-c3ccccc3)cc(=O)c2c1)Cc1ccccc1 | 1.8 µM |
| O=c1cc(-c2cccnc2)oc2ccc(OCCCCCCN3CCC(O)CC3)cc12 | 3.8 µM |
| Cc1c(-c2ccccc2)oc2ccc(OCCC/C=C/CN3CCC(O)CC3)cc2c1=O | 2.7 µM |

The next lines start with the values.

| Ki | Compound |
| --- | --- |
| 11 µM | O=c1cc(-c2ccc(Cl)cc2)oc2ccc(OCCCCCCN3CCC(O)CC3)cc12 |
| 3.7 µM | COc1ccc(-c2cc(=O)c3cc(OCCCCCCN4CCC(O)CC4)ccc3o2)cc1 |
| 2.8 µM | CCOC(=O)C1CCN(CCCCCCOc2ccc3oc(-c4ccccc4)cc(=O)c3c2)CC1 |
| 1.3 µM | O=c1cc(-c2ccccc2)oc2ccc(OCCCCCCN3CCN(c4ccc(Cl)cc4)CC3)cc12 |
| 6.4 µM | O=c1cc(-c2cccc(Cl)c2)oc2ccc(OCCCCCCN3CCC(O)CC3)cc12 |
| 8.3 µM | O=c1cc(-c2ccccc2)oc2ccc(OCCCCCCN3CCN(CCO)CC3)cc12 |
| 18 µM | O=c1cc(-c2ccccc2)oc2ccc(OCCCCCCN3CCOCC3)cc12 |
| 3 µM | O=c1cc(-c2ccccc2)oc2ccc(OCCCCCCN3CCN(c4ccccn4)CC3)cc12 |
| 2.3 µM | O=c1cc(-c2ccccc2)oc2ccc(OCCCCCCN3CCCCCC3)cc12 |
| 4.1 µM | O=c1cc(-c2ccccc2Cl)oc2ccc(OCCCCCCN3CCC(O)CC3)cc12 |
| 3.8 µM | O=c1cc(-c2ccc(F)cc2)oc2ccc(OCCCCCCN3CCC(O)CC3)cc12 |
| 0.22 µM | O=c1cc(-c2ccccc2)oc2ccc(OCCCCCCN3CCC(n4c(O)nc5ccccc54)CC3)cc12 |
| 0.99 µM | O=c1cc(-c2ccccc2)oc2ccc(OCCCCCCN3CCC(O)(c4ccc(Cl)cc4)CC3)cc12 |
| 1.3 µM | O=c1cc(-c2ccccc2)oc2ccc(OCCCCCCN3CC=C(c4ccc(Cl)cc4)CC3)cc12 |
| 11 µM | O=c1cc(-c2cccc(F)c2)oc2ccc(OCCCCCCN3CCC(O)CC3)cc12 |

Biological target: T1, D(2) dopamine receptor
Assay: Affinity towards dopamine D2 site was determined by competition studies using [3H]sulpiride in rat striatum.
Format: tissue-based
Summary of the method: as §1

| Ki | Compound |
| --- | --- |
| 4.5 µM | O=c1cc(-c2ccccc2)oc2ccc(OCCCCCCN3CCCCC3)cc12 |

Biological target: T1, D(2) dopamine receptor
Assay: Affinity towards dopamine receptor D2 was determined by competition studies using [3H]sulpiride in rat striatum.
Format: tissue-based
Summary of the method: as §1

| Compound | Ki |
| --- | --- |
| O=c1cc(C2CCCCC2)oc2ccc(OCCCCCCN3CCOCC3)cc12 | 14 µM |
| CN(C)CCCCCCCCCCOc1ccc2oc(-c3ccccc3)cc(=O)c2c1 | 2.7 µM |
| O=c1cc(-c2ccccc2Cl)oc2ccc(OCCCCCCN3CCCCC3)cc12 | 2.2 µM |
| O=c1cc(-c2cccs2)oc2ccc(OCCCCCCN3CCCCC3)cc12 | 1.4 µM |
| O=c1cc(-c2cccnc2)oc2ccc(OCCCCCCN3CCCCC3)cc12 | 2.3 µM |
| CN(C)CCOc1ccc2oc(-c3ccccc3)cc(=O)c2c1 | 4.5 µM |
| CN(C)CCOc1ccc2c(=O)cc(-c3ccccc3)oc2c1 | 13 µM |
| CN(C)CCCCCCCCCOc1ccc2oc(-c3ccccc3)cc(=O)c2c1 | 2.2 µM |
| O=c1cc(-c2ccccc2)oc2cccc(OCCCCCCCN3CCC(O)CC3)c12 | 2.4 µM |
| CC(C)Cc1cc(=O)c2cc(OCCCCCN3CCC(O)CC3)ccc2o1 | 13 µM |
| CN(C)CCCCCOc1ccc2oc(-c3ccccc3)cc(=O)c2c1 | 8.2 µM |
| CN(C)CCCCCCCCOc1ccc2oc(-c3ccccc3)cc(=O)c2c1 | 2.8 µM |
| COc1c(-c2ccccc2)oc2ccc(OCCCCCCN3CCC(O)CC3)cc2c1=O | 2.6 µM |
| O=c1cc(-c2ccccc2)oc2cc(OCCCCN3CCC(O)CC3)ccc12 | 1 µM |
| Cc1c(C2CCCCC2)oc2ccc(OCCCCCCN3CCC(O)CC3)cc2c1=O | 4.7 µM |
| O=c1cc(-c2ccccc2)oc2cc(OCCCCCCN3CCC(O)CC3)ccc12 | 6 µM |
| O=c1cc(C2CCCCC2)oc2ccc(OCCCCCCN3CCCCC3)cc12 | 7.7 µM |
| O=c1cc(-c2ccccc2)oc2ccc(OCCCCCCN3CCNCC3c3ncccn3)cc12 (stereo not given) | 1.3 µM |
| O=c1cc(-c2ccncc2)oc2ccc(OCCCCCCN3CCCCC3)cc12 | 1.8 µM |
| CN(C)CCCCOc1ccc2oc(-c3ccccc3)cc(=O)c2c1 | 4.2 µM |
| O=c1cc(-c2ccccc2)oc2c(OCCCCCCN3CCC(O)CC3)cccc12 | 0.94 µM |
| O=c1cc(C2CCC2)oc2ccc(OCCCCCCN3CCCCC3)cc12 | 5.5 µM |
| O=c1cc(C2CCCC2)oc2ccc(OCCCCCCN3CCCCC3)cc12 | 3.2 µM |
| CN(C)CCCCCCCOc1ccc2oc(-c3ccccc3)cc(=O)c2c1 | 12 µM |

Results, then the compound that gave them:

| Ki | Compound |
| --- | --- |
| 5.5 µM | O=c1cc(-c2ccccc2)oc2ccc(OCCCCCCN3CCCC(O)C3)cc12 (stereo not given) |
| 6.8 µM | O=c1cc(-c2ccccc2)oc2ccc(OCCCCN3CCC(O)CC3)cc12 |
| 2.3 µM | O=c1cc(-c2ccccc2)oc2ccc(OCCCCCCN3CCCC3)cc12 |
| 4 µM | O=c1cc(-c2ccccc2)oc2cc(OCCCCCCCN3CCC(O)CC3)ccc12 |
| 8.9 µM | O=c1cc(-c2ccccc2)oc2ccc(OCCCCCCCCN3CCC(O)CC3)cc12 |
| 5.1 µM | O=c1cc(-c2ccccc2)oc2ccc(OCCCCCN3CCC(O)CC3)cc12 |
| 2.7 µM | O=c1cc(-c2ccccc2)oc2ccc(OCCCCCCN3CCC(CCO)CC3)cc12 |
| 6.5 µM | O=c1cc(-c2ccccc2)oc2ccc(OCCCCCCCN3CCC(O)CC3)cc12 |
| 0.57 µM | CC1CCN(CCCCCCOc2ccc3oc(-c4ccccc4)cc(=O)c3c2)CC1 |
| 3.4 µM | O=c1cc(-c2ccccc2)oc2ccc(OCCCN3CCC(O)CC3)cc12 |
| 2.8 µM | O=c1cc(-c2ccccc2)oc2cc(OCCCCCCCCN3CCC(O)CC3)ccc12 |
| 3.7 µM | O=c1cc(-c2ccccc2)oc2ccc(OCCCCCCN3CCC(O)CC3)cc12 |
| 5.9 µM | O=c1cc(-c2ccccc2)oc2cc(OCCCCCN3CCC(O)CC3)ccc12 |
